Laboratory results taken from ChEMBL document CHEMBL4431330, “3-Arylpropionylhydroxamic acid derivatives as Helicobacter pylori urease inhibitors: Synthesis, molecular docking and biological evaluation” (Bioorg Med Chem, 2016).
Active and inactive are the calls of the source. The rule behind the calls is not given here.

Tests used:
[1] = biological target: T1, Urease subunit alpha/Urease subunit beta (Helicobacter pylori (strain ATCC 700392 / 26695) (Campylobacterpylori), UniProt P69996); experiment: Inhibition of Helicobacter pylori urease using urea as substrate assessed as ammonia production after 50 mins by indophenol method; type: protein-complex assay
Method in brief: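 Urease prepared from H. pylori grown 24 h at 37 °C in Brucella broth with 10% heat-inactivated horse serum under microaerobic conditions. Cells washed in PBS pH 7.4, sonicated with protease inhibitors, desalted on Sephadex G-25, stored in glycerol at 4 °C. Enzyme (10 U) pre-incubated with compound 50 min at 37 °C. Ammonia read by absorbance (indophenol method).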

[2] = biological target: T1, Urease subunit alpha/Urease subunit beta; experiment: Substrate inhibition of Helicobacter pylori urease in presence of >4 mM urea by indophenol method; type: protein-complex assay
Method in brief: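 No inhibitor. H. pylori urease velocity (indophenol ammonia read-out) was measured against a range of urea concentrations. Km and the substrate-inhibition constant Ksi were obtained by nonlinear least-squares fitting of V = Vmax[S]/(Km + [S] + [S]²/Ksi).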

[3] = biological target: T2, Urease subunit alpha/Urease subunit beta (Helicobacter pylori (strain ATCC 700392 / 26695) (Campylobacterpylori)) (UniProt P69996+P14916); experiment: Potency index, ratio of acetohydroxamic acid IC50 to compound IC50 for Helicobacter pylori urease; type: protein-complex assay
Method in brief: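 Ratio of the acetohydroxamic acid IC50 to the compound IC50. […] Ammonia formed from urea was then read by the Weatherburn indophenol method.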

[4] = biological target: T1, Urease subunit alpha/Urease subunit beta; experiment: Inhibition of Helicobacter pylori urease using urea as substrate assessed as inhibition constant for enzyme-urea-inhibitor complex by non-linear fitting analysis; type: protein-complex assay
Method in brief: (§1)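 Urease came from H. pylori grown 24 h at 37 °C in Brucella broth with 10% heat-inactivated horse serum under microaerobic conditions. Washed cells were sonicated with protease inhibitors, desalted on Sephadex G-25, and stored in glycerol. Ammonia production rate (indophenol) was measured across urea gradients below 4 mM at each inhibitor level. V–[S] curves were fitted nonlinearly. Fitted constants b and c were plotted linearly against [I], and Ki and Ki′ were taken from the X-axis intercepts.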

[5] = Protein binding in human plasma after 20 mins by ultra-filtration method; type: ADME, cell-free; conditions: read-out: PPB (converted)
Method in brief: (§2)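 Ultrafiltration, in triplicate. Compound was incubated with human plasma or freshly collected rabbit plasma for 20 min at 37 °C. Samples were then centrifuged through filter devices at 5000 r/min for 15 min at 37 °C. Initial plasma and ultrafiltrate were diluted 8-fold and read by UV-vis. Nonspecific membrane binding was corrected using PBS spiked at the same concentration. % bound = (1 − Cf/(C0(1−NBS)))×100.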

[6] = biological target: T2, Urease subunit alpha/Urease subunit beta (Helicobacter pylori (strain ATCC 700392 / 26695) (Campylobacterpylori)); experiment: Mixed inhibition of Helicobacter pylori urease assessed as dissociation of enzyme-urea-inhibitor complex by non-linear fitting analysis
[7] = biological target: T1, Urease subunit alpha/Urease subunit beta; experiment: Inhibition of Helicobacter pylori urease using urea as substrate assessed as inhibition constant for enzyme-inhibitor complex by non-linear fitting analysis; type: protein-complex assay; method in brief: as §1
[8] = Protein binding in rabbit plasma after 20 mins by ultra-filtration method; type: ADME, cell-free, Oryctolagus cuniculus; conditions: read-out: PPB (converted); method in brief: as §2

T1 sequence (P69996 whole entry): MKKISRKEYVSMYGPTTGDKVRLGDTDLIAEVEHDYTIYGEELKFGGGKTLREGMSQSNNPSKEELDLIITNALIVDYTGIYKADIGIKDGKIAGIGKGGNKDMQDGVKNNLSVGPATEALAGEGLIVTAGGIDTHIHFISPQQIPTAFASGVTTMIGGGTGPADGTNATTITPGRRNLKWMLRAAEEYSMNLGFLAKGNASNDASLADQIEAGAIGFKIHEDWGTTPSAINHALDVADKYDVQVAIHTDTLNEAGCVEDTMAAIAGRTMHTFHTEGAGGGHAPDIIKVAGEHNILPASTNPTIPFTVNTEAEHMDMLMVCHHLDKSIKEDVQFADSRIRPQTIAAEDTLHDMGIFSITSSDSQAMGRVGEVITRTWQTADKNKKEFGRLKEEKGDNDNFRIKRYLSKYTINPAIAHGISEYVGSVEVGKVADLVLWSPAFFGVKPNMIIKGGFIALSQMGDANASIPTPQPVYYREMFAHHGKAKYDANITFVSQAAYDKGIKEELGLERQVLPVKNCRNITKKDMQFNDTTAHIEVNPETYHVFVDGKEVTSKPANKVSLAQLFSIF
T1 sequence (P14916 whole entry, further chain): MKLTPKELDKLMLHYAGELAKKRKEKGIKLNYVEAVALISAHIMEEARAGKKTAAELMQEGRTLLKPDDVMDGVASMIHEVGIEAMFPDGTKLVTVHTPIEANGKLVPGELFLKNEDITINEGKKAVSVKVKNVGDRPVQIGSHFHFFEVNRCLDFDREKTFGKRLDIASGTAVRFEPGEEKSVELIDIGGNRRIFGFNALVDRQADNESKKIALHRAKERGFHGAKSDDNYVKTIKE
T2 sequence (P14916 whole entry, looked up): as the sequence (P14916 whole entry, further chain) above
T2 sequence (P69996 whole entry, looked up): as the sequence (P69996 whole entry) above

Work on `CN(O)C(=O)CC(O)c1ccc(OCc2ccccc2)cc1` (stereo not drawn) yielded an IC50 [1] of 198 µM.
With `CN(O)C(=O)CC(O)c1cc(Cl)ccc1O` (stereo not drawn) the IC50 [1] was 30.5 µM.
Molecule `NC(N)=O` [UREA] has a Ki [2] of 6.47 mM.
Work on `CN(O)C(=O)CC(O)c1ccc(F)cc1` (stereo not drawn) yielded an IC50 [1] of 77.2 µM.
With `CC(=O)NO` [ACETOHYDROXAMIC ACID] the IC50 [1] was 23.8 µM.
Molecule `CN(O)C(=O)CC(O)c1cccc(Cl)c1Cl` (stereo not drawn) has an IC50 [1] of 95.8 µM.
Molecule `O=C(CC(O)c1ccc(Cl)cc1Cl)NO` (stereo not drawn) has an IC50 [1] of 13.4 µM.
With `CN(O)C(=O)CC(O)c1ccc(Cl)cc1` (stereo not drawn) the IC50 [1] was 87.4 µM.
For `COc1ccc(C(O)CC(=O)N(C)O)cc1OC` (stereo not drawn), the IC50 [1] was 405 µM.
`CN(O)C(=O)CC(O)c1ccc(Cl)c(Cl)c1` (stereo not drawn) gave an IC50 [1] of 90.4 µM.
`CN(O)C(=O)CC(O)c1cccc(Br)c1` (stereo not drawn) showed an IC50 [1] of 78.2 µM.
In the case of `COc1ccccc1C(O)CC(=O)N(C)O` (stereo not drawn), the IC50 [1] is reported as 84 µM.
With `COc1cccc(C(O)CC(=O)N(C)O)c1` (stereo not drawn) the IC50 [1] was 89.2 µM.
In the case of `CN(O)C(=O)CC(O)c1ccc(OCc2ccccc2)c(OCc2ccccc2)c1` (stereo not drawn), the IC50 [1] is reported as 376 µM.
`CN(O)C(=O)CC(O)c1cc(Cl)ccc1OCc1ccccc1` (stereo not drawn) showed an IC50 [1] of 26.2 µM.
`CN(O)C(=O)CC(O)c1c(Cl)cccc1Cl` (stereo not drawn) gave an IC50 [1] of 77.9 µM.
With `CN(O)C(=O)CC(O)c1cccc(F)c1` (stereo not drawn) the IC50 [1] was 71.2 µM.
For `CN(O)C(=O)CC(O)c1ccccc1Cl` (stereo not drawn), the IC50 [1] was 56.6 µM.
For `O=C(CC(O)c1cc(Cl)ccc1OCc1ccccc1)NO` (stereo not drawn), the Ratio IC50 [3] was greater than 20, the IC50 [1] was 0.15 µM and the Ki [4] was 373 nM. For the same molecule, the fraction unbound at 20 min [5] was 0.626, the inhibition [6] was “Active” and the Ki [7] was 404 nM. For the same molecule, the fraction unbound at 20 min [8] was 0.562.
With `CN(O)C(=O)CC(O)c1ccc(N(C)C)cc1` (stereo not drawn) the IC50 [1] was 287 µM.
With `COc1cc(C(O)CC(=O)N(C)O)ccc1OCc1ccccc1` (stereo not drawn) the IC50 [1] was 258 µM.
Molecule `CN(O)C(=O)CC(O)c1cccc(Cl)c1` (stereo not drawn) has an IC50 [1] of 48 µM.
In the case of `O=C(CC(O)c1cc(Cl)ccc1O)NO` (stereo not drawn), the Ratio IC50 [3] is reported as greater than 20, the IC50 [1] is reported as 1.1 µM and the Ki [4] is reported as 1210 nM. For the same molecule, the fraction unbound at 20 min [5] was 0.472, the inhibition [6] was “Active” and the Ki [7] was 4790 nM. For the same molecule, the fraction unbound at 20 min [8] was 0.548.
`CN(O)C(=O)CC(O)c1ccc(Cl)cc1Cl` (stereo not drawn) showed an IC50 [1] of 367 µM.
With `CN(O)C(=O)CC(O)c1ccc(Br)cc1` (stereo not drawn) the IC50 [1] was 97.6 µM.
For `COc1ccc(C(O)CC(=O)N(C)O)cc1` (stereo not drawn), the IC50 [1] was 328 µM.
